The source made the active and inactive calls.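 The calls were made as follows: active = inhibition at 30 µM, averaged over replicates, above 50% in every run; inconclusive = inhibition above 50% in some runs but not others; inactive = inhibition at most 50% in every run.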
Tested on: human washed platelets, PMA-induced P-selectin, flow cytometry
Assay: inhibitors of PMA-stimulated platelet P-selectin exposure, confirmation, selectivity assay, cell-based, fluorescence, flow cytometry, platelets (AID 2529)
Conditions: at 30 µM, stronger effect = higher value
Summary of the method: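 Assay system – platelets stained for surface P-selectin · Also added – Phorbol myristate acetate (PMA) stimulus, 5 nM · Dosing – 30 µM single dose · Timing – compound pre-treatment 20 min, PMA stimulation 15 min, antibody labeling 20 min · Signal – flow cytometry, PE anti-P-selectin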

CCCC(=O)Nc1cccc(NC(=O)c2ccccc2Br)c1
inhibition: 13% (inactive)

O=C(Nc1cccc(NC(=O)c2ccccc2Cl)c1)c1ccco1
inhibition: 17% (inactive)
inhibition (measured here: second run average inhibition): 8%

— PubChem BioAssay AID2529 (Broad Institute, 2010)
